Measurements as given in ChEMBL document CHEMBL4041534, “Treatment of Sepsis Pathogenesis with High Mobility Group Box Protein 1-Regulating Anti-inflammatory Agents” (J Med Chem, 2017).
Positions count from the first letter of the chain named. Values after ≈ are worked out from the molar mass of the structure shown. Each block holds one molecule with its values, some of them ahead of it. Active and inactive are the calls of the source. The calls are words filed in the database; no cut-off is given here.

How the values were obtained:
[1] = target: T1, High mobility group protein B1 (Homo sapiens) (UniProt P09429); assay: Inhibition of ICM-BP binding to recombinant human HMGB1 assessed as reduction in Cy5-azide incorporation at 1 to 20 uM pretreated for 60 mins followed by ICM-BP addition for 20 mins and subsequent UV light irradiation for 5 mins by fluorescence assay
T1 sequence (whole entry): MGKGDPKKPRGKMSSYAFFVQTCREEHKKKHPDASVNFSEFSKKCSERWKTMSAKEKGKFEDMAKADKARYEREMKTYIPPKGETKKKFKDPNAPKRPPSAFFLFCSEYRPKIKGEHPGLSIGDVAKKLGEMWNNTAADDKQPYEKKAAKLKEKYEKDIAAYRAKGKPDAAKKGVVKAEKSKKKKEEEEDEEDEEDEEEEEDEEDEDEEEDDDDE
In short: (§1)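 Purified HMGB1 (1 μg in water) was pretreated with competitor for 60 min, with DMSO held at 0.8% final. ICM-BP (5 μM) was then added for 20 min, followed by 365 nm UV for 5 min on ice. Cy5-azide was attached by click reaction, then samples were run on 12.5% SDS-PAGE and in-gel fluorescence scanned. Competitor was dosed in a graded series.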

[2] = Cytotoxicity against mouse RAW264.7 cells assessed as cell viability at 10 uM in presence of LPS measured after 24 hrs by WST assay relative to control; format: cell-based; conditions: read-out: Activity
In short: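 Raw264.7 cells, seeded 1 day earlier, were washed into serum-free DMEM and given 100 ng/mL LPS plus compound (10 μM) for 24 h. After the supernatant was removed, wells were refilled with 10% FBS DMEM and WST reagent was added for 20 min at 37 °C. Absorbance was read at 450 nm, and viability is relative to vehicle. At least three independent experiments.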

[3] = target: T2, High mobility group protein B1 (Mus musculus) (UniProt P63158); assay: Inhibition of HMGB1 translocation from nucleus to cytosol in LPS-stimulated mouse RAW264.7 cells assessed as inhibition of NO release at 10 uM measured after 24 hrs by Griess assay relative to control
T2 sequence (whole entry): T1 sequence (whole entry) with E189D, D202E
In short: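 Raw264.7 cells, seeded 1 day earlier, were moved to serum-free DMEM and exposed to 100 ng/mL LPS with 10 μM compound for 24 h. Supernatant NO was measured with Griess reagent (sulfanilamide/N-(1-naphthyl)ethylenediamine/phosphoric acid) at room temperature, absorbance 548 nm. Inhibition was set against LPS+DMSO wells, blank-corrected, with four control wells. At least three independent experiments.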

[4] = target: MAP kinase p38 (Mus musculus) (UniProt P47811+O08911+Q9WUI1+Q9Z1B7); assay: Inhibition of MAPK p38 phosphorylation at Thr180/Tyr182 resdiues in LPS-stimulated mouse RAW264.7 cells at 20 uM pretreated followed by LPS-induction by Western blot analysis
In short: (§2)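 Raw264.7 cells were pretreated with 20 μM compound, then stimulated with 100 ng/mL LPS, with DMSO as control. Lysates in RIPA buffer with protease and phosphatase inhibitors were normalized by BCA and run on SDS-PAGE/Western blot for phospho-p38, JNK and ERK, with GAPDH as loading control. Detection by ECL, and band intensities were quantified. At least three independent experiments.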

[5] = target: T2, High mobility group protein B1 (Mus musculus); assay: Inhibition of HMGB1 nuclear translocation in LPS-stimulated mouse RAW264.7 cells assessed as inhibition of IL-6 production at 10 uM pretreated for 1 hr followed by LPS-induction by Western blot analysis
In short: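 Raw264.7 cells were pretreated with 10 μM compound for 1 h, then given 100 ng/mL LPS. IL-6 released into the culture medium was detected by Western blot with ECL chemiluminescence, DMSO as control. At least three independent experiments.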

[6] = Half life in ICR mouse at 10 mg/kg, ip by LC/MS/MS method; format: ADME, organism-based; conditions: in vivo
[7] = target: T1, High mobility group protein B1 (Homo sapiens); assay: Inhibition of ICM-BP binding to recombinant human HMGB1 assessed as reduction in Cy5-azide incorporation pretreated for 60 mins followed by ICM-BP addition for 20 mins and subsequent UV light irradiation for 5 mins by fluorescence assay; in short: as §1
[8] = target: T2, High mobility group protein B1 (Mus musculus); assay: Inhibition of HMGB1 nuclear translocation in LPS-stimulated mouse RAW264.7 cells at 20 uM pretreated for 1 hr followed by LPS-induction measured after 2 hrs by Hoechst 33342/TRITC staining based immunofluorescence microscopic method
In short: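 Raw264.7 cells on chambered coverglass were pretreated with 20 μM compound for 1 h, then given 500 ng/mL LPS for 2 h. Cells were fixed in 4% paraformaldehyde, permeabilized with methanol at −20 °C, blocked with 2% BSA, and stained with anti-HMGB1 plus TRITC secondary and Hoechst 33342. Imaged by deconvolution fluorescence microscopy. At least three independent experiments.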

[9] = Equilibrium aqueous solubility of the compound by microsol method; format: physicochemical
In short: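 Equilibrium aqueous solubility by the μsol method. Mean ± SD, n = 3.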

[10] = Stability in human liver microsomes assessed as compound remaining preincubated for 5 mins followed by NADPH addition measured after 30 mins LC/MS/MS method; format: ADME, microsome; conditions: read-out: Stability
In short: (§3)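 Compounds were incubated with human or mouse liver microsomes in 100 mM potassium phosphate, pH 7.4, at 37 °C for 5 min. NADPH regenerating solution was added, and the reaction was stopped at 30 min with ice-cold acetonitrile containing imipramine internal standard. Percent remaining was measured by LC/MS/MS. Mean ± SD, n = 3.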

[11] = Stability in mouse liver microsomes assessed as compound remaining preincubated for 5 mins followed by NADPH addition measured after 30 mins LC/MS/MS method; format: ADME, microsome; conditions: read-out: Stability; in short: as §3
[12] = tested on: Mus musculus; assay: Anti-inflammatory activity in C57BL/6(B6) mouse model of CLP-induced sepsis assessed as survival rate at 10 mg/kg, ip administered daily for 21 days starting from 1 hr prior to CLP-induction (reference value: 10 %); format: functional
[13] = target: T2, High mobility group protein B1 (Mus musculus); assay: Inhibition of HMGB1 translocation from nucleus to cytosol in LPS-stimulated mouse RAW264.7 cells assessed as inhibition of TNF-alpha production at 10 uM measured after 4 hrs by ELISA relative to control
In short: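 Raw264.7 cells in serum-free DMEM were treated with 100 ng/mL LPS and 10 μM compound (final). After 4 h, medium was diluted in 1% BSA/PBS and secreted TNF-α was quantified by ELISA against a standard curve of TNF-α protein. Inhibition is relative to control. At least three independent experiments.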

[14] = organism: Mus musculus; assay: Inhibition of NF-kappaB p65 nuclear translocation in LPS-stimulated mouse RAW264.7 cells at 20 uM pretreated followed by LPS-induction by Hoechst 33342/TRITC staining based immunofluorescence microscopic method
In short: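 NF-κB p65 immunofluorescence in Raw264.7 cells pretreated with 20 μM compound, then stimulated with 500 ng/mL LPS. Fixation was 4% paraformaldehyde, methanol permeabilization at −20 °C, and BSA blocking. Cells were stained with anti-p65 plus TRITC secondary and Hoechst 33342 nuclear stain, then imaged by deconvolution microscopy. At least three independent experiments.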

[15] = organism: Mus musculus; assay: Inhibition of ERK phosphorylation in LPS-stimulated mouse RAW264.7 cells at 20 uM pretreated followed by LPS-induction by Western blot analysis; in short: as §2
[16] = tested on: Mus musculus; assay: Anti-inflammatory activity in C57BL/6(B6) mouse model of CLP-induced sepsis assessed as decrease in serum IL-6 level at 10 mg/kg, ip administered daily for 21 days starting from 1 hr prior to CLP-induction by ELISA; format: functional, organism-based
In short: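 Serum IL-6 measured by sandwich ELISA. Blood was taken from CLP-induced C57BL/6 mice 24 h after surgery. Plates coated with anti-IL-6 mAb overnight at 4 °C and blocked with 1% BSA/PBS; serum incubated overnight at 4 °C. Detection used biotinylated anti-IL-6 and streptavidin-HRP, TMB development and absorbance at 450 nm. Run in triplicate, three independent repeats.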

[17] = organism: Mus musculus; assay: Inhibition of JNK phosphorylation at Thr183/Tyr185 resdiues in LPS-stimulated mouse RAW264.7 cells at 20 uM pretreated followed by LPS-induction by Western blot analysis; in short: as §2

inhibition [1]: inactive
inhibition [3]: 45%
SMILES: Cn1c(=O)n2n(c1=O)C1C(=CC2)C(C)(C)Oc2cc(O)ccc21 (centres undefined)
viability at 24 h, 10 µM [2]: 114%

SMILES: COc1cc(OC)cc(-n2c(=O)n3n(c2=O)C2C(=CC3)C(C)(C)Oc3cc(O)ccc32)c1 (centres undefined)
viability at 24 h, 10 µM [2]: 121%
inhibition [4]: Active
inhibition [5]: Active
half-life [6]: 5 h
inhibition [3]: 94%
inhibition [7]: Dose-dependent effect
inhibition [8]: Active
solubility thermodynamic [9]: 65.1 µg/mL (≈ 149 µM)
remaining at 0.5 h [10]: 41.2%
remaining at 0.5 h [11]: 20.2%
survival at 10 mg/kg [12]: 56%
inhibition [13]: 60%
inhibition [14]: Active
inhibition [15]: Active
Activity [16]: Active
inhibition [17]: Active
